Test [1] has as its target D(2) dopamine receptor (Bos taurus, UniProt P20288). The experiment in a line: Displacement of [3H]spiroperidol from homogenized bovine pituitary Dopamine receptor D2. A general note: Displacement assays read how much labelled ligand stays bound in the presence of the test substance.
The species named for test [2] is Oryctolagus cuniculus. Put plainly: Ability to relax the electrically stimulated rabbit ear artery was determined. It counts as functional. In outline: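 Isolated, perfused rabbit ear artery under electrical stimulation; inhibition of the neurogenic response taken as the D-2 agonist read-out. Concentration–response curves were also run in the presence of (S)-sulpiride at several nM concentrations. Points are mean ± SEM of at least four experiments.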

Test [3] concerns the target T1, D(1A) dopamine receptor (Rattus norvegicus, UniProt P18901). Put plainly: Dopamine receptor D1 agonist efficacy was measured with stimulation of dopamine-sensitive rat adenylate cyclase in caudate membranes. It counts as functional, cell membranes, Membrane.
The target in test [4] is D(1A) dopamine receptor (Rattus norvegicus) (UniProt P18901). Particulars: Striatum; call rule not given here.
Chain of D(1A) dopamine receptor (Rattus norvegicus) (P18901 whole entry): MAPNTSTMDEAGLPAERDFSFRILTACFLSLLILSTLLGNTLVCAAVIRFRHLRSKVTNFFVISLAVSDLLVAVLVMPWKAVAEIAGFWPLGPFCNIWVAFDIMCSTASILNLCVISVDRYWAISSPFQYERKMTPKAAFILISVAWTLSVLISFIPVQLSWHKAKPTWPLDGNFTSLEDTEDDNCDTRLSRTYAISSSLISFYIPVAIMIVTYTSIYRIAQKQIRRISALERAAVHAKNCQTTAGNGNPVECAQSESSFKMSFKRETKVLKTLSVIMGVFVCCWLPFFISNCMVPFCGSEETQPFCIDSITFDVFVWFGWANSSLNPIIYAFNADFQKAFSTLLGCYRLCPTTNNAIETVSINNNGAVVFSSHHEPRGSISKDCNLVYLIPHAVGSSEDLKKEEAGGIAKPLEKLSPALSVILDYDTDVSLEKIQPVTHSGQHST
For test [5], the target named is T1, D(1A) dopamine receptor. The experiment in a line: Dopamine receptor D1 agonist efficacy was measured with stimulation of dopamine-sensitive rat adenylate cyclase in caudate membranes. Partial agonist, maximum effect 59% of dopamine maximum effect. It counts as functional, cell membranes, Membrane.
The target of test [6] is T1, D(1A) dopamine receptor. The experiment in a line: Dopamine receptor D1 agonist efficacy was measured with stimulation of dopamine-sensitive rat adenylate cyclase in caudate membranes; NS means not significant. It counts as functional, cell membranes, Membrane.
The target of test [7] is T1, D(1A) dopamine receptor. The experiment in a line: Dopamine receptor D1 agonist efficacy was measured with stimulation of dopamine-sensitive rat adenylate cyclase in caudate membranes. Partial agonist, maximum effect 60% of dopamine maximum effect. It counts as functional, cell membranes, Membrane.
In test [8] the target is D(1A) dopamine receptor (Rattus norvegicus) (UniProt P18901). The conditions noted are these: Striatum. This is another data set of the same source.
Test [9] addresses T1, D(1A) dopamine receptor. Put plainly: Dopamine D1 agonist efficacy was measured with stimulation of dopamine-sensitive rat adenylate cyclase in caudate membranes. It counts as functional, cell membranes, Membrane.

Chain of D(2) dopamine receptor (P20288 whole entry, the tested form may be a part): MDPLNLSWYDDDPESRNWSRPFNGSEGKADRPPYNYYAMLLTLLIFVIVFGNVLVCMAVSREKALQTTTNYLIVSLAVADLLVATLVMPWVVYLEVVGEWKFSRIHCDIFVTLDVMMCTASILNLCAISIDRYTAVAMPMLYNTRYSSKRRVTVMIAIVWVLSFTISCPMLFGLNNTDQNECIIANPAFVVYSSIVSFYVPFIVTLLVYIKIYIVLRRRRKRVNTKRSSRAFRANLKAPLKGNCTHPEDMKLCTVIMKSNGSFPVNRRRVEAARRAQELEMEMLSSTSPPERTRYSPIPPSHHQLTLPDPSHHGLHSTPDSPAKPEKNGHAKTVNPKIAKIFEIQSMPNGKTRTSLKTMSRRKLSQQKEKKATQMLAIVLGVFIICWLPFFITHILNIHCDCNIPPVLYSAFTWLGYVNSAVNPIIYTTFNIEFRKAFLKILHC
T1 sequence (P18901 whole entry): as the sequence (P18901 whole entry) above

The term IC50 denotes the concentration that inhibits the measured activity by half. A lower IC50 goes with inhibition by little substance. Usually EC50 stands for the concentration giving half of the maximal effect. A high value points to lower potency in that assay. The molecule `CCCN(CCC)CCc1ccc(O)c2nc(O)sc12` displayed an IC50 in test [1] of 49 nM. Besides, the concentration for a half-maximal effect (EC50) in test [2] was found to be 0.028 nM.
Take `CCCN(CCC)CCc1ccc(O)c(O)c1`: the values for the EC50 in test [3] and in [2] were 12500 nM and 80 nM, respectively.
With `CCCN(CCC)CCc1cccc2c1CC(=O)N2` [ROPINIROLE], the IC50 in test [1] was 6810 nM.
On to `CCCN(CCC)CCc1ccc(O)c2[nH]c(O)nc12`, for which the IC50 in [1] came to 1000 nM. The molecule further gave an EC50 in test [2] of 9 nM.
On to `NCCc1ccc(O)c2c1CC(=O)N2`, for which the K bind in [4] worked out at 700 nM. The molecule also had an IC50 in [1] of 4850 nM. Moreover, the midpoint of the response in [5], the EC50, lay at 4650 nM.
`CCCN(CCC)CCc1ccc(O)c2c1C(=O)C(=O)N2`: the EC50 entry in test [6] was “Not Active”; in test [2], 7 nM. In [1], this molecule displayed an IC50 of 560 nM.
With `NCCc1ccc(O)c2nc(O)sc12`, the 50% effective concentration (EC50) in [7] was determined as 295 nM; in test [2], 30 nM. The molecule further had a K bind in test [8] of 9 nM. In [1], this molecule displayed an IC50 of 2000 nM.
Molecule `Oc1ccc(C2CNCCc3c2cc(O)c(O)c3Cl)cc1` (configuration not stated) [FENOLDOPAM] yielded a K bind in [4] of 3 nM. Further, a half-maximal response in [2] (EC50) required 1200 nM.
In the case of `CCCN(CCC)CCc1cccc2nc(O)sc12`, in test [1], the half-maximal inhibitory concentration (IC50) came out at 1000 nM. The molecule further came in with an EC50 in test [2] of 28 nM.
As for `CCCN(CCC)CCc1ccc(O)c2c1CC(=O)N2` [SKF-89124A], the figures for the EC50 in test [9] and in [2] were 20000 nM and 1.8 nM, respectively. The molecule further displayed an IC50 in [1] of 530 nM.
For the molecule `CCCN(CCC)CCc1c(Cl)cc(O)c2nc(O)sc12`, the EC50 in test [2] stood at 50 nM.
In turn, `NCCc1ccc(O)c(O)c1` [DOPAMINE] displayed an EC50 in test [2] of 76 nM.
In the case of `NCCc1cccc2nc(O)sc12`, the results for the concentration for a half-maximal effect (EC50) entry in [6] and in test [2] were “Not Active” and 1000 nM, respectively. The molecule further came in with an IC50 in test [1] above 10000 nM.
Consider `CNCCc1ccc(O)c2nc(O)sc12`, for which, in [2], the EC50 was 6 nM.
As to `CCCN(CCC)CCc1ccc(O)c2nc(O)oc12`, the IC50 in test [1] was determined as 1200 nM. In addition, in [2], the EC50 turned out to be 8 nM.

The record behind these values is ChEMBL document CHEMBL1123777 (J Med Chem, 1987).
